Assay results published in the RNAGym collection of RNA variant scans (doi:10.1002/anie.201605470).

B1: Osa-1-4 twister ribozyme (parent)
chain: CCGCCUAACACUGCCAAUGCCGGUCCCAAGCCCGGAUAAAAGUGGAGGGGGCGG

Variants of: B1
Assay: self-cleavage, relative activity (ratio to wild type); higher = more cleavage; co-transcriptional
How it was run: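 A DNA template was synthesised for a 54-nucleotide twister ribozyme from Oryza sativa, with 97 % wild-type base and 1 % of each other base at each of the 48 positions downstream of the cleavage site. The ribozyme cleaved itself co-transcriptionally during 2 h of in vitro transcription at 37 °C. Reverse transcription with a template-switching oligonucleotide, PCR amplification and deep sequencing followed, and cleavage status came from reads with or without upstream sequence. Relative activity is the fraction cleaved normalised to wild type.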

Variant	self-cleavage
CCGCCUAACACUGCCAAUGCCGGACCCAAGCCCGGACAAAAGUGGAGGGGGCGG [U24A U37C]	0.28
CCGCCUAACACUGCCAAUGCCGGACCCAAGCCCGGAGAAAAGUGGAGGGGGCGG [U24A U37G]	0.49
CCGCCUAACACUGCCAAUGCCGGACCCAAGCCCGGAAAAAAGUGGAGGGGGCGG [U24A U37A]	0.34
CCGCCUAAAACUGCCAAUGCCGGUACCAAGCCCGGAUAAAAGUGGAGGGGGCGG [C25A C9A]	0.05
CCGCCUAAGACUGCCAAUGCCGGUACCAAGCCCGGAUAAAAGUGGAGGGGGCGG [C25A C9G]	0.08
CCGCCUAAUACUGCCAAUGCCGGUACCAAGCCCGGAUAAAAGUGGAGGGGGCGG [C25A C9U]	0.06
CCGCCUAACACUGCCAAUGCCGGUACCAAGUCCGGAUAAAAGUGGAGGGGGCGG [C25A C31U]	0.03
CCGCCUAACACUGCCAAUGCCGGUACCAAGGCCGGAUAAAAGUGGAGGGGGCGG [C25A C31G]	0.03
CCGCCUAACACUGCCAAUGCCGGUACCAAGACCGGAUAAAAGUGGAGGGGGCGG [C25A C31A]	0.04
CCGCCUAACACUGCCAAUGCCGGCCCCAAGCCCGGAUAAAAGUGGAGGGGGCGG [U24C]	0.53
CCGCCUAACACUGCCAAUGCCGGGCCCAAGCCCGGAUAAAAGUGGAGGGGGCGG [U24G]	0.03
CCGCCUAACACUGCCAAUGCCGGACCCAAGCCCGGAUAAAAGUGGAGGGGGCGG [U24A]	0.42
CCGCCUAACACUGCCAAUGCCGGCCCCAAGCCCGGAUAAAAGAGGAGGGGGCGG [U24C U43A]	0.08
CCGCCUAACACUGCCAAUGCCGGCCCCAAGCCCGGAUAAAAGGGGAGGGGGCGG [U24C U43G]	0.05
CCGCCUAACACUGCCAAUGCCGGCCCCAAGCCCGGAUAAAAGCGGAGGGGGCGG [U24C U43C]	0.06
CCGCCUAACACUGCCAAUGCCGGUACCAAGCCCGGAUAAAAGUGGAGGGGGAGG [C25A C52A]	0.14
CCGCCUAACACUGCCAAUGCCGGUACCAAGCCCGGAUAAAAGUGGAGGGGGUGG [C25A C52U]	0.17
CCGCCUAACACUGCCAAUGCCGGUACCAAGCCCGGAUAAAAGUGGAGGGGGGGG [C25A C52G]	0.17
CCGCCUAACACUGCCAAUGCCGUACCCAAGCCCGGAUAAAAGUGGAGGGGGCGG [G23U U24A]	0.04
CCGCCUAACACUGCCAAUGCCGUCCCCAAGCCCGGAUAAAAGUGGAGGGGGCGG [G23U U24C]	0.03
CCGCCUAACACUGCCAAUGCCGUGCCCAAGCCCGGAUAAAAGUGGAGGGGGCGG [G23U U24G]	0.02
CCGCCUAACACUGCCAAUGCCGGUACCAAGCCAGGAUAAAAGUGGAGGGGGCGG [C25A C33A]	0.05
CCGCCUAACACUGCCAAUGCCGGUACCAAGCCUGGAUAAAAGUGGAGGGGGCGG [C25A C33U]	0.07
CCGCCUAACACUGCCAAUGCCGGUACCAAGCCGGGAUAAAAGUGGAGGGGGCGG [C25A C33G]	0.02
CCGCCUAACACUGCCAAUGCCGGCCCCAAGCCCGGAGAAAAGUGGAGGGGGCGG [U24C U37G]	0.55

Variant	self-cleavage
CCGCCUAACACUGCCAAUGCCGGCCCCAAGCCCGGACAAAAGUGGAGGGGGCGG [U24C U37C]	0.51
CCGCCUAACACUGCCAAUGCCGGCCCCAAGCCCGGAAAAAAGUGGAGGGGGCGG [U24C U37A]	0.45
CCGCCUAACACUGCCAAUGCCGUUCCCAAGCCCGGAUAAAAGUCGAGGGGGCGG [G23U G44C]	0.05
CCGCCUAACACUGCCAAUGCCGUUCCCAAGCCCGGAUAAAAGUAGAGGGGGCGG [G23U G44A]	0.04
CCGCCUAACACUGCCAAUGCCGUUCCCAAGCCCGGAUAAAAGUUGAGGGGGCGG [G23U G44U]	0.06
CCGCCUAACACUGCCAAUGCCGUUCCCAAGCCCGGAUAAAAGUGGAGGGGGCGU [G23U G54U]	0.2
CCGCCUAACACUGCCAAUGCCGUUCCCAAGCCCGGAUAAAAGUGGAGGGGGCGC [G23U G54C]	0.08
CCGCCUAACACUGCCAAUGCCGUUCCCAAGCCCGGAUAAAAGUGGAGGGGGCGA [G23U G54A]	0.09
CCGCCUAACACUGCCAAUGCCGGACCCAAGCCCGGAUAAAAGCGGAGGGGGCGG [U24A U43C]	0.07
CCGCCUAACACUGCCAAUGCCGGACCCAAGCCCGGAUAAAAGGGGAGGGGGCGG [U24A U43G]	0.05
CCGCCUAACACUGCCAAUGCCGGACCCAAGCCCGGAUAAAAGAGGAGGGGGCGG [U24A U43A]	0.07
CCGCCUAACACUGCCAAUGCCGUUCCCAAGCCCGGAUAAAAGUGGAGGGGCCGG [G23U G51C]	0.04
CCGCCUAACACUGCCAAUGCCGUUCCCAAGCCCGGAUAAAAGUGGAGGGGUCGG [G23U G51U]	0.04
CCGCCUAACACUGCCAAUGCCGUUCCCAAGCCCGGAUAAAAGUGGAGGGGACGG [G23U G51A]	0.05
CCGCCUAACACUGCCAAUGCCGUUCCCAAGCCCGGAUAAAACUGGAGGGGGCGG [G23U G42C]	0.03
CCGCCUAACACUGCCAAUGCCGUUCCCAAGCCCGGAUAAAAUUGGAGGGGGCGG [G23U G42U]	0.04
CCGCCUAACACUGCCAAAGCCGUUCCCAAGCCCGGAUAAAAGUGGAGGGGGCGG [G23U U18A]	0.1
CCGCCUAACACUGCCAAGGCCGUUCCCAAGCCCGGAUAAAAGUGGAGGGGGCGG [G23U U18G]	0.14
CCGCCUAACACUGCCAACGCCGUUCCCAAGCCCGGAUAAAAGUGGAGGGGGCGG [G23U U18C]	0.1
CCGCCUAACACUGCCAAUGCCGUUCCCAAGCCCGGAUAAAAGAGGAGGGGGCGG [G23U U43A]	0.04
CCGCCUAACACUGCCAAUGCCGUUCCCAAGCCCGGAUAAAAGCGGAGGGGGCGG [G23U U43C]	0.04
CCGCCUAACACUGCCAAUGCCGUUCCCAAGCCCGGAUAAAAGGGGAGGGGGCGG [G23U U43G]	0.07
CCGCCUAACACUGCCAAUGCCGGGCCCAAGCCCGGAUAAAAGGGGAGGGGGCGG [U24G U43G]	0.07
CCGCCUAACACUGCCAAUGCCGGGCCCAAGCCCGGAUAAAAGCGGAGGGGGCGG [U24G U43C]	0.03
CCGCCUAACACUGCCAAUGCCGGGCCCAAGCCCGGAUAAAAGAGGAGGGGGCGG [U24G U43A]	0.03

Variant	self-cleavage
CCGCCUAACACUGCCAAUACCGGUACCAAGCCCGGAUAAAAGUGGAGGGGGCGG [C25A G19A]	0.06
CCGCCUAACACUGCCAAUUCCGGUACCAAGCCCGGAUAAAAGUGGAGGGGGCGG [C25A G19U]	0.04
CCGCCUAACACUGCCAAUCCCGGUACCAAGCCCGGAUAAAAGUGGAGGGGGCGG [C25A G19C]	0.03
CCGCCUAACACUGCCAAUGCCGGUACCAAGCUCGGAUAAAAGUGGAGGGGGCGG [C25A C32U]	0.04
CCGCCUAACACUGCCAAUGCCGGUACCAAGCACGGAUAAAAGUGGAGGGGGCGG [C25A C32A]	0.08
CCGCCUAACACUGCCAAUGCCGGUACCAAGCGCGGAUAAAAGUGGAGGGGGCGG [C25A C32G]	0.05
CCGCCUAACACUGCCAAUGCCGUUCCCAAGCCCGGAUAAAAGUGGAGGGGGCAG [G23U G53A]	0.06
CCGCCUAACACUGCCAAUGCCGUUCCCAAGCCCGGAUAAAAGUGGAGGGGGCUG [G23U G53U]	0.06
CCGCCUAACACUGCCAAUGCCGUUCCCAAGCCCGGAUAAAAGUGGAGGGGGCCG [G23U G53C]	0.03
CCGCCUAACACUGCCAAUGCCGUUCCCAAGCCCGGAUAAAAGUGUAGGGGGCGG [G23U G45U]	0.03
CCGCCUAACACUGCCAAUGCCGUUCCCAAGCCCGGAUAAAAGUGCAGGGGGCGG [G23U G45C]	0.03
CCGCCUAACACUGCCAAUGCCGUUCCCAAGCCCGGAUAAAAGUGAAGGGGGCGG [G23U G45A]	0.04
CCGCCUAACACUGCCAAUGCCGUUCCCAAGCCCGGAUAAAAGUGGAGAGGGCGG [G23U G48A]	0.02
CCGCCUAACACUGCCAAUGCCGUUCCCAAGCCCGGAUAAAAGUGGAGUGGGCGG [G23U G48U]	0.03
CCGCCUAACACUGCCAAUGCCGUUCCCAAGCCCGGAUAAAAGUGGAGCGGGCGG [G23U G48C]	0.03
CCGCCUAACACUACCAAUGCCGGUACCAAGCCCGGAUAAAAGUGGAGGGGGCGG [C25A G13A]	0.03
CCGCCUAACACUUCCAAUGCCGGUACCAAGCCCGGAUAAAAGUGGAGGGGGCGG [C25A G13U]	0.02
CCGCCUAACACUCCCAAUGCCGGUACCAAGCCCGGAUAAAAGUGGAGGGGGCGG [C25A G13C]	0.02
CCGCCUAACACUGCCAAUGCCGGUACCAAGCCCGGAUAAAAGUGGAGGGGGCGG [C25A]	0.2
CCGCCUAACACUGCCAAUGCCGUUCCCAAGCCCGGACAAAAGUGGAGGGGGCGG [G23U U37C]	0.16
CCGCCUAACACUGCCAAUGCCGUUCCCAAGCCCGGAGAAAAGUGGAGGGGGCGG [G23U U37G]	0.19
CCGCCUAACACUGCCAAUGCCGUUCCCAAGCCCGGAAAAAAGUGGAGGGGGCGG [G23U U37A]	0.14
CCGCCUAACACUGCCAAUGCCGGUAGCAAGCCCGGAUAAAAGUGGAGGGGGCGG [C25A C26G]	0.05
CCGCCUAACACUGCCAAUGCCGGUAUCAAGCCCGGAUAAAAGUGGAGGGGGCGG [C25A C26U]	0.08
CCGCCUAACACUGCCAAUGCCGGUAACAAGCCCGGAUAAAAGUGGAGGGGGCGG [C25A C26A]	0.04

Variant	self-cleavage
CCGCCUAACACUGCCAAUGCCGGGCCCAAGCCCGGAAAAAAGUGGAGGGGGCGG [U24G U37A]	0.04
CCGCCUAACACUGCCAAUGCCGGGCCCAAGCCCGGACAAAAGUGGAGGGGGCGG [U24G U37C]	0.02
CCGCCUAACACUGCCAAUGCCGGGCCCAAGCCCGGAGAAAAGUGGAGGGGGCGG [U24G U37G]	0.04
CCGCCUAACACCGCCAAUGCCGUUCCCAAGCCCGGAUAAAAGUGGAGGGGGCGG [G23U U12C]	0.04
CCGCCUAACACAGCCAAUGCCGUUCCCAAGCCCGGAUAAAAGUGGAGGGGGCGG [G23U U12A]	0.05
CCGCCUAACACGGCCAAUGCCGUUCCCAAGCCCGGAUAAAAGUGGAGGGGGCGG [G23U U12G]	0.05
CCGCCUAACACUGCCAAUGCCGAUACCAAGCCCGGAUAAAAGUGGAGGGGGCGG [C25A G23A]	0.06
CCGCCUAACACUGCCAAUGCCGGUACAAAGCCCGGAUAAAAGUGGAGGGGGCGG [C25A C27A]	0.06
CCGCCUAACACUGCCAAUGCCGGUACUAAGCCCGGAUAAAAGUGGAGGGGGCGG [C25A C27U]	0.03
CCGCCUAACACUGCCAAUGCCGGUACGAAGCCCGGAUAAAAGUGGAGGGGGCGG [C25A C27G]	0.03
CCGCCUAACACUGCCAAUGCCAGUACCAAGCCCGGAUAAAAGUGGAGGGGGCGG [C25A G22A]	0.15
CCGCCUAACACUGCCAAUGCCUGUACCAAGCCCGGAUAAAAGUGGAGGGGGCGG [C25A G22U]	0.07
CCGCCUAACACUGCCAAUGCCCGUACCAAGCCCGGAUAAAAGUGGAGGGGGCGG [C25A G22C]	0.03
CCGCCUAACACUGCCAAUGCCGUUCCCAAGCCCGGAUAAAAGUGGAGGAGGCGG [G23U G49A]	0.03
CCGCCUAACACUGCCAAUGCCGUUCCCAAGCCCGGAUAAAAGUGGAGGUGGCGG [G23U G49U]	0.03
CCGCCUAACACUGCCAAUGCCGUUCCCAAGCCCGGAUAAAAGUGGAGGCGGCGG [G23U G49C]	0.03
CCGCCUAACACUGCCAAUGCCGUUCCCAAGCCCGGAUAAAAGUGGAGGGUGCGG [G23U G50U]	0.06
CCGCCUAACACUGCCAAUGCCGUUCCCAAGCCCGGAUAAAAGUGGAGGGAGCGG [G23U G50A]	0.05
CCGCCUAACACUGCCAAUGCCGUUCCCAAGCCCGGAUAAAAGUGGAGGGCGCGG [G23U G50C]	0.05
CCGCCUAACACUGCCAAUGCCGUUCCCAAGCCCGGAUAAAAGUGGAAGGGGCGG [G23U G47A]	0.03
CCGCCUAACACUGCCAAUGCCGUUCCCAAGCCCGGAUAAAAGUGGACGGGGCGG [G23U G47C]	0.03
CCGCCUAACACUGCCAAUGCCGUUCCCAAGCCCGGAUAAAAGUGGAUGGGGCGG [G23U G47U]	0.04
